OX1R antag-1 = antagonists of human orexin 1 receptor (OX1R); Orexin/Hypocretin receptor type 1 (Homo sapiens), O43613; OX1R-expressing cells, FRET antagonist read-out; inhibition, % at 6.6 µM; 330,000 compounds, 1.8% hits; AID 485270, 2010; in the data active = inhibition mostly above about 38%, no sharp cut-off; inactive = mostly below about 40%;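 also: 0% = agonist challenge alone and 100% = reference antagonist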
Target sequence (O43613 whole entry, looked up): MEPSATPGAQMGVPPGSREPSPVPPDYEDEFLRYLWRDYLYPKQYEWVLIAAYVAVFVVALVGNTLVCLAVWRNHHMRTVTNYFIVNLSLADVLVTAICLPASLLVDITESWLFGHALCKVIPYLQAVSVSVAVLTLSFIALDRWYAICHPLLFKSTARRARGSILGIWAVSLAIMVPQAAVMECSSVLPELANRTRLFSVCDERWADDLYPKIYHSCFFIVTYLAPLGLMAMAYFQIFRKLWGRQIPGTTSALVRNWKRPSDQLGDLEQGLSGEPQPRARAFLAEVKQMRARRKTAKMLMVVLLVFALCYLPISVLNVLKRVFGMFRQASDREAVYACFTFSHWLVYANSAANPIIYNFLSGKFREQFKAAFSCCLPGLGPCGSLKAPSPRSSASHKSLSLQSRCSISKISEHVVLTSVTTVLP
GPR7 antagonist = GPR7 receptor antagonists, primary screen, cell-based, fluorescence, single concentration; Neuropeptides B/W receptor type 1 (Homo sapiens), P48145; GPR7-expressing cells, fluorescence antagonist assay; inhibition, % at 4.4 µM; 290,000 compounds, 1.1% hits; in the data active = inhibition above about 16%, passing the limit was not always enough;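 also: cells stimulated with the agonist NPW; 0% = agonist with vehicle and 100% = vehicle without agonist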
Target sequence (P48145 whole entry, looked up): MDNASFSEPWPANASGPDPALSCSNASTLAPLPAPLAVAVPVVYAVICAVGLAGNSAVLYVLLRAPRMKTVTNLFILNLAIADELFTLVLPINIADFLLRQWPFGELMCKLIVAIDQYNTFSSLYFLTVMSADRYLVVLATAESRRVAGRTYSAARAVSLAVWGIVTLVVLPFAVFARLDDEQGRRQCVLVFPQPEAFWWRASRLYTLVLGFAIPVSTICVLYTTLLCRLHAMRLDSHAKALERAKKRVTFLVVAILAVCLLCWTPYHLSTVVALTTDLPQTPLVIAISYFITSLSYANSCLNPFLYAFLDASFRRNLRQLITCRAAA
TAAR1 antag = human TAAR1 antagonists, primary screen, Fluo-8 calcium fluorescence, CHO RD-HGA16 cells; antagonist; 360,000 compounds, 1.5% hits; inhibition, % at 3 µM; AID 624466, 2012;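 active = inhibition above a per-plate cutoff, the mean inhibition of test compounds on that plate plus 3 SD, cut at about 49% in these data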;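 also: 0% = DMSO plus EC80 beta-PEA response and 100% = DMSO alone without agonist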
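Material: RD-HGA16 CHO cells with stable hTAAR1 and Gα16; Dosing: single nominal final test compound concentration of 3 µM; Schedule: seeding 17-24 h prior, 75-min 37 °C, 30-min RT dye loading; Detection: kinetic Fluo-8 calcium fluorescence measurement; Measure: % inhibition from peak post-agonist over basal fluorescence ratio; Benchmarks: vehicle and agonist controls.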
OX1R antag-2 = OX1R (HCRTR1) antagonists, primary screen, fluorescence, CHO/OX1R cells, Fluo-8 calcium, orexin A; inhibition, % at 5 µM; Orexin/Hypocretin receptor type 1 (Homo sapiens), O43613; AID 434989, 2010; 330,000 compounds, 0.43% hits; Fluo-8 calcium fluorescence;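 active = inhibition above its plate's threshold, mean inhibition of all tested compounds on the plate plus 3 SD, cut at about 37% in these data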;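 also: 0% = orexin A challenge wells and 100% = SB-334867-A antagonist wells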
CHO parental Ca = ATP-evoked calcium signal inhibitors, parental CHO, primary screen, counter-screen for OX1R antagonist project, cell-based, fluorescence, Fluo-8 calcium dye | inhibition, % at 5.6 µM | parental CHO-K1, ATP-induced calcium, Fluo-8 fluorescence | 330,000 compounds, 0.63% hits;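 active = inhibition above that plate's mean sample inhibition plus 3 SD, cut at about 26% in these data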;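 also: 0% = ATP-challenged DMSO wells and 100% = DMSO wells without ATP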
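Material: Parental CHO cells | Reagent: ATP | Compound dosing: Single nominal dose of 5.6 µM per compound | Detection: Intracellular calcium via Fluo-8 no-wash fluorescent dye | Read-out: % inhibition of ATP-induced calcium mobilization | Benchmarks: Low control ATP plus DMSO, high control DMSO only | Replicates: Singlicate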
TAAR1 agonist = human TAAR1 agonists, primary screen, Fluo-8 calcium fluorescence, CHO RD-HGA16 cells; Trace amine-associated receptor 1 (Homo sapiens), Q96RJ0; vehicle wells 0%, saturating PEA agonist 100%; activation, % at 3 µM; 360,000 compounds, 0.99% hits;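 active = activation above the mean activation of all test compounds in the run plus 3 SD, cut at about 38% in these data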
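System: CHO RD-HGA16 cells carrying human TAAR1 plus Gα16; Incubation: 17-24 h seeding, 75 min 37 °C dye, 30 min RT; Measured by: Fluo-8 fluorescence, 5 s baseline then 140 s kinetic read; Control set: DMSO and PEA EC100; Replication: single well for each compound.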
TAAR1 nonsel count = nonselective antagonists in TAAR1 counter-screen cells, counter-screen for hTAAR1 antagonist project, cell-based, fluorescence, calcium; shares compounds with TAAR1 antag; counterscreen cell line, antagonist mode; inhibition, % at 3 µM; 2,400 compounds, 77% hits; AID 651780, 2012; in the data active = inhibition above about 22%;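 also: CHO-Ga16 host cells stimulated with ATP at an EC80 level; 0% = agonist EC80 plus vehicle and 100% = vehicle without agonist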
TAAR1 ant conf = human TAAR1 antagonists, retest of hits, confirmation, cell-based, fluorescence; shares compounds with TAAR1 antag; TAAR1-expressing cells, fluorescence antagonist read-out; inhibition, % at 3 µM; 2,400 compounds, 40% hits; AID 651785, 2012; in the data active = inhibition above about 49%;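 also: CHO-Ga16 host cells challenged with agonist PEA near its EC80; 0% = agonist at EC80 plus vehicle and 100% = vehicle with no agonist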
Ga16 nonsel ag = calcium activation in Ga16-expressing cells, counter-screen for TAAR1 antagonist project, cell-based, fluorescence; shares compounds with TAAR1 antag; AID 651953, 2012; 2,400 compounds, 18% hits; activation, % at 3 µM; agonist counterscreen; in the data active = activation above about 12%;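 also: 0% = vehicle wells and 100% = saturating stimulus response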
TAAR1 ag count = TAAR1 activation by candidate antagonists – cell-based, fluorescence, counter-screen for TAAR1 antagonist project. AID 651955, 2012. 2,400 compounds, 2% hits. shares compounds with TAAR1 antag. activation, % at 3 µM. hTAAR1 cell line, agonist mode; in the data active = activation above about 37%;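 also: CHO cells stably expressing TAAR1 with calcium dye readout; 0% = DMSO vehicle and 100% = full agonist response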
Active calls of the source: *; . = no result given. A selection: hits, their analogues and other compounds. The true share with any hit is near 4.5%.

SMILES	OX1R antag-1	GPR7 antagonist	TAAR1 antag	OX1R antag-2	CHO parental Ca	TAAR1 agonist	TAAR1 nonsel count	TAAR1 ant conf	Ga16 nonsel ag	TAAR1 ag count
COc1ccc(C)cc1NCc1cc(=O)oc2cc(-c3ccccc3)c(O)cc12	13.4	15.1	5.1	-2.9	-11.7	4.8	.	.	.	.
CCCCNC(=O)c1ccc(N2CCOCC2)c(NS(=O)(=O)c2ccc(OC)cc2)c1	10.2	-13.8	-1.7	-20.8	-9.9	3.4	.	.	.	.
COc1ccc(CNC(=O)CCc2ccc(S(=O)(=O)N3CCCCCC3)cc2)cc1OC	.	.	-11.0	.	.	2.7	.	.	.	.
COC(=O)[C@]12C[C@H](CC(=O)N3CCOCC3)C(=O)N(CCC3=CCCCC3)C1=C[C@H](C(C)(C)C)O[C@@H]2C	.	.	-36.3	.	.	-0.3	.	.	.	.
Cc1cc(N2CCN(C(=O)OC(C)(C)C)C[C@@H]2C)ccc1Br	.	.	38.9	.	.	-0.7	.	.	.	.
COc1ccc(NC(C)=O)cc1NC(C)C(=O)Nc1ccc(S(=O)(=O)N2CCCCC2)cc1 (stereo not drawn)	2.7	.	101.2*	-20.9	-4.5	11.8	6.9	-0.9	8.3	7.0
CCc1nc2ccc(C(=O)NCc3ccc4c(c3)OCO4)cn2c1N(C)CCC(C)C	.	.	67.3*	.	.	4.8	7.4	27.1	4.8	7.1
O=S(=O)(c1ccc(Oc2ccc(S(=O)(=O)N(CCO)CCO)cc2)cc1)N(CCO)CCO	5.4	4.0	-11.8	-3.1	-6.7	2.5	.	.	.	.
O=C(NC1CCCC1)C(c1cccnc1)N(C(=O)c1csnn1)c1ccccc1 (stereo not drawn)	10.6	18.5	2.2	0.8	-1.7	3.0	.	.	.	.
Clc1nnc(N/N=C/c2ccccc2)c2ccccc12	14.1	-11.1	6.7	-10.8	-30.4	10.7	.	.	.	.
CCOC(=O)c1ccccc1OCc1cc(/C=N/NC(=O)c2ccncc2)ccc1OC	10.4	-8.8	77.1*	-20.2	-22.4	12.5	36.3*	54.4*	9.8	5.5
CCCn1c(O)c(N=NC(=O)c2ccco2)c2ccccc21	35.7	-7.5	7.4	-42.9	-27.3	8.3	.	.	.	.
C[C@H]1COC(=O)[C@H](Cc2ccc(F)cc2)C/C=C\C[C@@H](CC(=O)N(CCO)Cc2ccccc2)C(=O)N1	5.9	.	18.1	-4.0	-4.5	10.3	.	.	.	.
C=C(C)COc1ccc(-c2[nH]ncc2Oc2ccccc2OCC)c(O)c1	25.2	-3.4	8.6	5.0	-8.2	2.6	.	.	.	.
Cc1n[nH]c(C)c1CCc1nc2c3ccccc3nc(SCC(=O)Nc3ccccc3F)n2n1	28.3	-9.4	61.3*	-20.7	-20.1	8.7	22.6*	37.3	8.5	10.1
C=CC[C@@H](CC(=O)N[C@@H](CO)Cc1ccccc1)C(=O)NC[C@H](OC(=O)[C@@H](CC=C)Cc1ccc(F)cc1)c1ccccc1	12.0	.	63.5*	7.3	-17.7	19.8	32.3*	53.9*	9.8	11.0
Cc1ccccc1NC(=O)CCN1C(=O)CSC1=O	8.1	-11.6	105.9*	-16.2	-12.2	-2.2	-6.2	-6.0	3.1	5.1
O=C(c1ccc(-c2nc3ccccc3s2)o1)N1CCN(c2ccccc2O)CC1	17.4	-13.7	64.4*	-19.5	-18.8	5.8	28.9*	42.8	4.0	3.3
O=C(COC(=O)c1cccc(F)c1)Nc1ccc(Cl)cn1	-1.5	.	-21.1	-13.6	-2.4	14.1	.	.	.	.
Cn1c(=O)cc(SCC(=O)NCCC2=CCCCC2)c2ccc(Cl)cc21	18.9	-0.3	-23.8	-17.4	-1.9	0.7	.	.	.	.
CCOC(=O)c1c(NC(=O)C2CCCN2S(=O)(=O)c2cccc3nsnc23)sc(C)c1C (stereo not drawn)	.	.	-22.8	.	.	0.4	.	.	.	.
CCOc1cc(/C=N/NC(=O)C(O)(c2ccccc2)c2ccccc2)ccc1OC(=O)c1ccco1	9.1	.	79.8*	-3.9	-2.0	13.9	32.9*	55.9*	8.2	6.9
COC(=O)c1ccc(NC(=O)CSc2nnnn2C2CCCCC2)cc1	7.1	-14.1	64.5*	-21.7	-17.1	18.6	12.3	2.2	1.5	6.7
CC(=O)Nc1ccc(-c2ccnc3c2CC(C)(C(=O)NCc2ccc(F)c(F)c2)O3)cc1 (stereo not drawn)	.	.	-9.0	.	.	-2.0	.	.	.	.
CC(C)NC(=O)C1(C)CSCC(=O)N1CCOc1ccccc1 (stereo not drawn)	.	.	-9.7	.	.	0.7	.	.	.	.
SMILES	OX1R antag-1	GPR7 antagonist	TAAR1 antag	OX1R antag-2	CHO parental Ca	TAAR1 agonist	TAAR1 nonsel count	TAAR1 ant conf	Ga16 nonsel ag	TAAR1 ag count
COc1cccc(CN(C)C(=O)C(CCSC)NS(=O)(=O)c2ccc3c(c2)OCCO3)c1OC (stereo not drawn)	40.9	.	75.0*	-11.5	-14.8	17.6	37.5*	62.8*	11.7*	14.1
O=C(Cc1ccc(F)cc1)Nc1nc(-c2ccc(F)cc2)cs1	12.5	-4.4	82.3*	-3.5	-5.4	3.6	46.5*	57.0*	6.8	-0.6
O=C1CC2C(CCC23OCCO3)c2ccc3ccccc3c21 (stereo not drawn)	.	.	-12.0	.	.	-0.5	.	.	.	.
COc1ccc(-c2cc(C(=O)N(C)Cc3ccccc3F)c3ccccc3n2)cc1OC	38.4	13.3	77.9*	-25.6	-4.8	8.6	28.3*	43.6	6.7	5.2
CC(=O)c1ccc(NC(=O)c2ccc(CSc3ccccc3)o2)cc1	41.8	4.0	95.4*	-15.9	-6.8	3.9	28.1*	79.7*	4.9	-1.5
CC(=O)c1cccc(NC(=O)COC(=O)[C@@H](NC(=O)OCc2ccccc2)C(C)C)c1	18.6	-6.4	60.0*	-37.9	-15.3	19.7	29.9*	49.8*	10.4	14.3
C[C@@H]1NS(=O)(=O)c2cccc(Cl)c2O[C@@H]1c1ccccc1	.	.	-30.0	.	.	-0.5	.	.	.	.
Cc1cncn1CCc1nc2c3ccccc3nc(SCC(=O)Nc3cccc(Cl)c3)n2n1	14.5	0.4	0.7	-12.1	-16.0	8.9	.	.	.	.
COc1ccc(-c2c(C#N)c(N)nc3c2CCc2ccccc2-3)cc1OC	3.3	2.1	60.1*	-5.8	-10.3	22.6	31.3*	51.7*	9.2	24.2
